Data reported in ChEMBL document CHEMBL1157805, “Virtual screening, selection and development of a benzindolone structural scaffold for inhibition of lumazine synthase” (Bioorg Med Chem, 2010).

Key:
[1] = Inhibition of Mycobacterium tuberculosis recombinant riboflavin synthase at […] state after 30 mins by fluorescence assay
Method in brief: (§1)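 Recombinant M. tuberculosis riboflavin synthase (1 μM) in 100 mM Tris-HCl pH 7.0, 100 mM NaCl, 5 mM DTT, 2% DMSO. 6,7-Dimethyl-8-ribityllumazine substrate was varied 3–60 μM and inhibitor 0–200 μM. Reactions were started with substrate. Riboflavin formation was monitored at 470 nm for 30 min at 27 °C. Velocity–substrate data for all inhibitor levels were fitted by nonlinear regression to alternative inhibition models.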

[2] = target: T1, 6,7-dimethyl-8-ribityllumazine synthase (Mycobacterium tuberculosis, UniProt P9WHE9); experiment: Inhibition of Mycobacterium tuberculosis recombinant lumazine synthase at enzyme-substrate-inhibitor complex state after 30 mins by fluorescence assay
T1 sequence (P9WHE9 whole entry): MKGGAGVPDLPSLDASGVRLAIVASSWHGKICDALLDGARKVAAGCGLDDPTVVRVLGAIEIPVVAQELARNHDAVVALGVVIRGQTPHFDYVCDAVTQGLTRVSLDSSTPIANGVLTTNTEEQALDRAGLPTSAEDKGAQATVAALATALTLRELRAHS
Method in brief: (§2)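 Recombinant M. tuberculosis lumazine synthase (2 μM) in 100 mM Tris-HCl pH 7.0, 100 mM NaCl, 5 mM DTT, 2% DMSO. Dihydroxybutanone phosphate was fixed at 100 μM, pyrimidinedione substrate varied 3–100 μM, and inhibitor 0–200 μM. Reactions were started with the pyrimidinedione substrate. Lumazine formation was read at 408 nm for 30 min at 27 °C. Velocity–substrate data were fitted by nonlinear regression to alternative inhibition models.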

[3] = Inhibition of Mycobacterium tuberculosis recombinant riboflavin synthase at enzyme-substrate-inhibitor complex state after 30 mins by fluorescence assay; method in brief: as §1
[4] = target: T1, 6,7-dimethyl-8-ribityllumazine synthase; experiment: Inhibition of Mycobacterium tuberculosis recombinant lumazine synthase at enzyme-inhibitor complex state after 30 mins by fluorescence assay; method in brief: as §2

| SMILES | Ki [1] [µM] | Ki [2] [µM] | Ki [3] [µM] | Ki [4] [µM] |
| --- | --- | --- | --- | --- |
| O=C1Nc2ccc(S(=O)(=O)NCCCCCCOP(=O)(O)O)c3cccc1c23 | 9.8 | 723 | 898 |  |
| O=C1Nc2ccc(S(=O)(=O)NCCOP(=O)(O)O)c3cccc1c23 |  |  |  | 260 |
| O=C1Nc2ccc(S(=O)(=O)NCCCOP(=O)(O)O)c3cccc1c23 |  |  |  | 99 |
| O=C(O)CNS(=O)(=O)c1ccc2c3c(cccc13)C(=O)N2 |  |  |  | 70 |
| O=C1Nc2ccc(S(=O)(=O)NCCCCC(F)(F)P(=O)(O)O)c3cccc1c23 | 4.1 | 518 | > 1000 | 832 |
| O=C1Nc2ccc(S(=O)(=O)NCCCCOP(=O)(O)O)c3cccc1c23 |  |  |  | 38 |
| CCOC(=O)C(=O)Nc1c(Cl)[nH]c(=O)[nH]c1=O |  |  |  | 832 |
